Assay results taken from ChEMBL document CHEMBL1150119, “Cytotoxic germacranolides from Inula verbascifolia subsp. methanea” (J Nat Prod, 2002).
≈ marks a conversion by molar mass, not a printed value.

Experiments:
Type in all cases: functional, cell-based
[1] = Cytotoxicity against human HRT18 cells after 48 hrs by MTT assay; details: HRT-18, 48 h
In short: (§1)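 Adherent human tumor cells kept in DMEM with 10% FBS, penicillin and streptomycin, at 37 °C under 5% CO₂ and 85% humidity, and subcultured with trypsin-EDTA. Cells were seeded at 5000/well and compounds in DMSO were added 24 h later. After 48 h, medium was swapped for MTT (1 mg/mL final, serum-free phenol-red-free RPMI) for 4 h. Formazan was dissolved in 2-propanol and read at 550 nm against 690 nm reference.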

MCF7 = test: Cytotoxicity against human MCF7 cells expressing estrogen receptor after 48 hrs by MTT assay; details: MCF7, 48 h; in short: as §1
LNCaP = test: Cytotoxicity against human LNCAP cells expressing androgen receptor after 48 hrs by MTT assay; in short: as §1
HCT-116 = test: Cytotoxicity against human HCT116 cells after 48 hrs by MTT assay; details: HCT-116, 48 h; in short: as §1
HT-29 = test: Cytotoxicity against human HT-29 cells after 48 hrs by MTT assay; details: HT-29, 48 h; in short: as §1
PC-3 = test: Cytotoxicity against human PC3 cells after 48 hrs by MTT assay; details: PC-3, 48 h; in short: as §1

For C=C1C(=O)O[C@@H]2[C@H]3O[C@]3(C)CC/C=C(\C)[C@@H](OC(=O)CC(C)(O)CC)C[C@@H]12 (some centres undefined), the IC50 [1] was 8.75 µg/mL (≈ 23.1 µM), the IC50 (MCF7) was > 40 µg/mL and the IC50 (LNCaP) was 30.2 µg/mL (≈ 79.8 µM). The IC50 (HCT-116) was 7.1 µg/mL (≈ 18.8 µM), the IC50 (HT-29) was 11.7 µg/mL (≈ 30.9 µM) and the IC50 (PC-3) was 15.7 µg/mL (≈ 41.5 µM).

For C=C1C(=O)O[C@@H]2[C@H]3O[C@]3(C)CC/C=C(\C)[C@@H](OC(=O)C(C)C(C)O)C[C@@H]12 (some centres undefined), the IC50 [1] was 13.4 µg/mL (≈ 36.8 µM), the IC50 (MCF7) was > 40 µg/mL and the IC50 (LNCaP) was 25.4 µg/mL (≈ 69.7 µM). It also gave an IC50 (HCT-116) of 0.39 µg/mL (≈ 1.07 µM), an IC50 (HT-29) of 11.7 µg/mL (≈ 32.1 µM) and an IC50 (PC-3) of 11.3 µg/mL (≈ 31 µM).

With C=C1C(=O)O[C@@H]2[C@H]3O[C@]3(C)CC/C=C(\C)[C@@H](OC(=O)CC(C)(C)O)C[C@@H]12 the IC50 [1] was 14.9 µg/mL (≈ 40.9 µM), the IC50 (MCF7) was > 40 µg/mL and the IC50 (LNCaP) was 34.2 µg/mL (≈ 93.8 µM). It also gave an IC50 (HCT-116) of 14.1 µg/mL (≈ 38.7 µM), an IC50 (HT-29) of 17.5 µg/mL (≈ 48 µM) and an IC50 (PC-3) of 18.2 µg/mL (≈ 49.9 µM).

COc1cccc2c1C(=O)c1c(O)c3c(c(O)c1C2=O)C[C@@](O)(C(C)=O)C[C@@H]3O[C@H]1C[C@H](N)[C@H](O)[C@H](C)O1.Cl [DAUNORUBICIN HYDROCHLORIDE] gave an IC50 [1] of 0.11 µg/mL, an IC50 (MCF7) of 0.12 µg/mL and an IC50 (LNCaP) of 0.011 µg/mL. For the same compound, the IC50 (HCT-116) was 0.28 µg/mL, the IC50 (HT-29) was 0.072 µg/mL and the IC50 (PC-3) was 0.23 µg/mL.
